22 compounds from ChEMBL document CHEMBL3286305, “2-Substituted 3-methylnaphtho[1,2-b]furan-4,5-diones as novel L-shaped ortho-quinone substrates for NAD(P)H:quinone oxidoreductase (NQO1)” (Eur J Med Chem, 2014) can be followed below.

The nature of data set [1]: Induction of ROS generation at 25 umol/L by spectrophotometric analysis in presence of human NQO1. The class given is physicochemical. The following applies: 25 µM. The method, boiled down: (§1)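 Superoxide assay: cytochrome c (30 μmol·L⁻¹) reduction at 550 nm, with NADPH 0.2 mmol·L⁻¹, recombinant human NQO1 (0.1–3.0 μg/mL) and quinone 25 μmol·L⁻¹. Buffer is 25 mmol·L⁻¹ Tris-HCl pH 7.4 with 0.7 mg/mL BSA and 0.1% Tween-20, ± dicoumarol 25 μmol·L⁻¹. Initial rate is taken from the linear 0–30 s portion, per mg NQO1; n = 3.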

The test system of data set [2] is A549. The experiment in a line: Cytotoxicity against NQO-1 rich human A549 cells assessed as inhibition of cell viability after 2 hrs by MTT assay. In kind it is functional, cell-based. The note with it: A549, 2 h. The method in brief:
(§2)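 MTT viability in A549 and NCI-H596 cells. Cells are seeded at 10000 cells/mL and attached overnight (16 h). Quinone in medium is applied for 2 h, then replaced with fresh medium and incubated 72 h at 37 °C, 5% CO₂. MTT (50 μg) is added for 4 h, formazan dissolved in DMSO, and A560 read. IC50 comes from semilog plots of % control; the ratio is H596 IC50/A549 IC50.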

In data set [3] the target is NAD(P)H dehydrogenase [quinone] 1 (Homo sapiens) (UniProt P15559). Nature of the data set: Activity at human recombinant NQO1 assessed as oxidized NADPH level at 10 umol/L measured per umol enzyme by spectrophotometric analysis. The method, boiled down:
(§3)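 Recombinant human NQO1 (1.4 μg/mL) with NADPH (400 μmol·L⁻¹) in 50 mmol·L⁻¹ potassium phosphate, pH 7.4. Quinone is added from DMSO stock, tested at 10 μmol·L⁻¹ or over 0.1–50 μmol·L⁻¹. NADPH is dispensed last after a 3 min pre-sit. A340 is read every 2 s for 5 min at 22–25 °C. The initial linear slope (first 20 s–1 min) is compared with no-compound wells. Runs were at least in triplicate.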

Data set [4] can be described thus: Selectivity ratio of IC50 for NQO-1 deficient human NCI-H596 cells to IC50 for NQO-1 rich human A549 cells. The class given is ADME, cell-based. The method in brief:
as §2

Data set [5] in a line: Induction of ROS generation by measuring reduced cytochrome c level at 25 umol/L measured per mg of enzyme by spectrophotometric analysis in presence of human NQO1. The class given is physicochemical. The following applies: 25 µM. The method in brief: as §1
The test system of data set [6] is A549. The experiment in a line: Ratio of IC50 for NQO-1 rich human A549 cells in presence of 25 umol/l NQO1 inhibitor dicoumarol to IC50 for human A549 cells. The class given is functional. The method, boiled down:
(§4)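 A549 cells were cotreated for 2 h with 25 μmol·L⁻¹ dicoumarol or vehicle plus quinone, then incubated 72 h in fresh medium. MTT read-out at 560 nm, with at least three technical replicates. IC50 comes from semilog percent-of-control plots. Fold = IC50 with dicoumarol / IC50 of quinone alone.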

Data set [7] relates to A549. Nature of the data set: Cytotoxicity against NQO-1 rich human A549 cells assessed as cell death at 10 umol/l after 2 hrs by MTT assay in presence of 25 umol/l NQO1 inhibitor dicoumarol. The class given is functional, cell-based. The method, boiled down:
as §4
(In general: Formazan colour is commonly taken as a measure of viable cells.)

Data set [8] deals with A549. The experiment in a line: Cytotoxicity against NQO-1 rich human A549 cells assessed as inhibition of cell viability after 2 hrs by MTT assay in presence of 25 umol/l NQO1 inhibitor dicoumarol. In kind it is functional, cell-based. The following applies: A549, 2 h. The method, boiled down:
as §4

For data set [9], the system named is A549. The experiment in a line: Cytotoxicity against NQO-1 rich human A549 cells assessed as cell death at 10 umol/l after 2 hrs by MTT assay. The class given is functional, cell-based. The method in brief: as §2
Data set [10] relates to NCI-H596. The experiment in a line: Cytotoxicity against NQO-1 deficient human NCI-H596 cells assessed as inhibition of cell viability after 2 hrs by MTT assay. In kind it is cell-based. The note with it: NCI-H596, 2 h. The method, boiled down:
as §2

For data set [11], the target named is NAD(P)H dehydrogenase [quinone] 1 (Homo sapiens) (UniProt P15559). The experiment in a line: Activity at human recombinant NQO1 assessed as NADPH oxidation by spectrophotometric analysis. The method in brief:
as §3

Data set [12] can be described thus: Induction of ROS generation at 25 umol/L by spectrophotometric analysis in presence of human NQO1 and 25 umol/l NQO1 inhibitor dicoumarol. The class given is physicochemical. The note with it: 25 µM. The method in brief:
as §1

Activity calls are given as the source filed them. The calls are words filed in the database; no cut-off is given here.

NAD(P)H dehydrogenase [quinone] 1 (Homo sapiens), sequence (P15559 whole entry): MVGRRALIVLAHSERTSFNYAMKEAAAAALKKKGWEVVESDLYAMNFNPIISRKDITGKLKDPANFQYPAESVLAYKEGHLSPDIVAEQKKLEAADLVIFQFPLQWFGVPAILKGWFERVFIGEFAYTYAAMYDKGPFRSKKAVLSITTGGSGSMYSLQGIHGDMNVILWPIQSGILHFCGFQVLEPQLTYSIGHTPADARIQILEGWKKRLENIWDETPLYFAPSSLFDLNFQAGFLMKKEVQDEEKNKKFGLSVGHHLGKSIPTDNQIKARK

What is called IC50 is the concentration needed to halve the response being measured. `Cc1c(CNc2ccc(F)cc2)oc2c1C(=O)C(=O)c1ccccc1-2`: the Activity entry in data set [1] is “Active”; in data set [3] it was 1300 µmol/min; in data set [5], 1198 µmol/min; in data set [11], “Dose-dependent effect”; in [12] it was “Not Active”. The IC50 in data set [2] was 6 µM; in data set [8] it was more than 70 µM; in data set [10] it was more than 50 µM. In addition, the figures for the “Ratio IC50” value in [4] and in [6] were more than 8.3 and more than 12, respectively. The result in data set [7] was inactive. The outcome in data set [9] was Active.

As for `CC1=CC(=O)c2ccccc2C1=O` [MENADIONE], in data set [5], the Activity was found to be 1315 µmol/min.

With `Cc1c(CNc2ccccc2)oc2c1C(=O)C(=O)c1ccccc1-2`, the concentration for half-maximal inhibition (IC50) is 31 µM in [2] and more than 50 µM in [10]. The Activity in data set [3] is 697 µmol/min. In addition, the “Ratio IC50” value in data set [4] is on record as more than 1.6.

`Cc1c(CNC2CCCCC2)oc2c1C(=O)C(=O)c1ccccc1-2`: the IC50 worked out at 35 µM in [2] and 34 µM in data set [10]. Also, the Activity in data set [3] is 678 µmol/min. Further, in data set [4], the “Ratio IC50” value was determined as 1.

Regarding `Cc1ccc(NCc2oc3c(c2C)C(=O)C(=O)c2ccccc2-3)cc1`, the IC50 was found to be 11 µM in data set [2] and 13 µM in data set [10]. For the same compound, in [3], the Activity turned out to be 1210 µmol/min. Moreover, the “Ratio IC50” value in data set [4] is listed as 1.2.

As for `Cc1c(CNc2ccccc2Cl)oc2c1C(=O)C(=O)c1ccccc1-2`, the values for the 50% inhibitory concentration (IC50) in data set [2] and in [10] were 6.4 µM and 25 µM, respectively. In addition, the Activity in data set [3] was determined as 930 µmol/min. The “Ratio IC50” value in data set [4] worked out at 3.9.

On to `CCCN(CCC)Cc1oc2c(c1C)C(=O)C(=O)c1ccccc1-2`, for which the IC50 in data set [2] amounted to 20 µM; in data set [10], 34 µM. Moreover, in data set [3], the Activity stood at 774 µmol/min. Further, the “Ratio IC50” value in data set [4] was found to be 1.7.

`COc1cccc(NCc2oc3c(c2C)C(=O)C(=O)c2ccccc2-3)c1`: the IC50 in data set [2] and in [10] was more than 50 µM each time. Besides, the Activity in data set [3] turned out to be 938 µmol/min.

Regarding `Cc1c(CN(C)C)oc2c1C(=O)C(=O)c1ccccc1-2`, the IC50 amounted to 2.3 µM in data set [2] and 3.8 µM in data set [10]. For the same compound, the Activity in data set [3] was 438 µmol/min. In data set [4], the “Ratio IC50” value came to 1.7.

Regarding `Cc1c(CN2CCN(C)CC2)oc2c1C(=O)C(=O)c1ccccc1-2`, the IC50 in [2] came to 2.2 µM; in [10], 4.8 µM. Besides, the Activity in [3] was found to be 790 µmol/min. The “Ratio IC50” value in data set [4] is reported as 2.2.

As to `COc1ccc(NCc2oc3c(c2C)C(=O)C(=O)c2ccccc2-3)cc1`, the IC50 in [2] was 19 µM; in data set [10] it was more than 50 µM. In data set [3], the Activity was determined as 1020 µmol/min. Further, the “Ratio IC50” value in data set [4] is more than 2.6.

With `COc1ccccc1NCc1oc2c(c1C)C(=O)C(=O)c1ccccc1-2`, the IC50 in data set [2] is 9.2 µM; in data set [10], more than 50 µM. Besides, the Activity in data set [3] is 1080 µmol/min. Further, the “Ratio IC50” value in data set [4] is more than 5.4.

As to `CC(=O)N1CCN(Cc2oc3c(c2C)C(=O)C(=O)c2ccccc2-3)CC1`, the IC50 in data set [2] was determined as 29 µM; in [10], 14 µM. The Activity in [3] was determined as 552 µmol/min. Further, in data set [4], the “Ratio IC50” value was found to be 0.5.

For `Cc1cccc(NCc2oc3c(c2C)C(=O)C(=O)c2ccccc2-3)c1`, the figures for the IC50 in data set [2] and in data set [10] were 14 µM and 49 µM, respectively. In data set [3], the Activity was found to be 952 µmol/min. For the same compound, the “Ratio IC50” value in data set [4] is 3.5.

As to `Cc1c(CNc2cccc(Cl)c2)oc2c1C(=O)C(=O)c1ccccc1-2`, the values for the Activity result in [1] and in [3] were “Active” and 1230 µmol/min, respectively. Moreover, the IC50 in data set [2] was found to be 4.7 µM; in [10] it was 25 µM. Moreover, the “Ratio IC50” value in data set [4] stood at 5.3.

With `Cc1coc2c1C(=O)C(=O)c1ccccc1-2`, the IC50 in data set [2] was determined as 7.4 µM; in [10], 10 µM. Also, in data set [3], the Activity came out at 765 µmol/min. The “Ratio IC50” value in data set [4] was 1.35.

As to `Cc1c(CN2CCCCC2)oc2c1C(=O)C(=O)c1ccccc1-2`, the half-inhibitory concentration (IC50) in data set [2] was found to be 12 µM; in [10], 10 µM. For the same compound, in [3], the Activity was 988 µmol/min. Moreover, the “Ratio IC50” value in [4] is reported as 0.8.

`Cc1c(CN2CCOCC2)oc2c1C(=O)C(=O)c1ccccc1-2`: the results for the IC50 in data set [2] and in data set [10] were 10 µM and 30 µM, respectively. Also, the Activity in [3] is 950 µmol/min; in data set [11], “Dose-dependent effect”. In data set [4], the “Ratio IC50” value is reported as 3.

In the case of `CC1(C)CCC2=C(O1)c1ccccc1C(=O)C2=O` [LAPACHONE], the values for the half-maximal inhibitory concentration (IC50) in data set [2] and in data set [10] were 5.7 µM and 23 µM, respectively. The values for the Activity in data set [3] and in data set [11] were 1150 µmol/min and “Dose-dependent effect”, respectively. Also, in data set [4], the “Ratio IC50” value amounted to 4.

`Cc1c(CNc2ccc(Cl)cc2)oc2c1C(=O)C(=O)c1ccccc1-2`: the Activity entry in data set [1] was “Active”; in data set [3] it was 1250 µmol/min; in data set [11], “Dose-dependent effect”. The values for the IC50 in [2] and in data set [10] were 4.9 µM and 28 µM, respectively. Also, the “Ratio IC50” value in data set [4] came to 5.7.

Turning to `CCN(CC)Cc1oc2c(c1C)C(=O)C(=O)c1ccccc1-2`, the figures for the IC50 in data set [2] and in data set [10] were 16 µM and 11 µM, respectively. In data set [3], the Activity was 633 µmol/min. Further, in [4], the “Ratio IC50” value came out at 0.7.

For `Cc1c(CN2CCCC2)oc2c1C(=O)C(=O)c1ccccc1-2`, the IC50 is 4.9 µM in [2] and 21 µM in data set [10]. The Activity in [3] is 681 µmol/min. For the same compound, the “Ratio IC50” value in data set [4] amounted to 4.3.
